# Assay outcomes deposited in PubChem BioAssay by Johns Hopkins Ion Channel Center.
# KCNK3 inh: human KCNK3 channel inhibition, primary screen | O14649 | CHO-KCNK3 thallium flux, FluxOR fluorescence; stronger effect = lower value | B-score at 10 µM | actives 0.84% (n = 340,000) | AID 602410;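 active = B-score under library mean minus 4 SD, starting fluorescence ratio at most library mean plus 5 SD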;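 note: more negative B-score means stronger inhibition of thallium flux through KCNK3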
# hERG rescue: shields human hERG channel from block by proarrhythmic agents | CHO-hERG, FluxOR thallium flux, dofetilide IC70 present | Q12809 | actives 0.51% (n = 310,000) | activation (rescue from dofetilide block), less the hit threshold, % at 10 µM | AID 1511;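 active = activation above the mean of controls blocked by dofetilide plus 5 SD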;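 note: thallium influx through hERG after potassium depolarization seen as dye fluorescence rise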
# KCNQ1 inh: human KCNQ1 channel inhibition; P51787; CHO-K1 KCNQ1, FluxOR thallium flux fluorescence; stronger effect = higher value; B-score at 10 µM; actives 1.3% (n = 310,000); AID 2642;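 active = compounds whose thallium flux B-score, printed positive for inhibition, exceeds three library SD while starting fluorescence stays within three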;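 note: channel opened by potassium depolarization with thallium stimulus after 20 min compound exposure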
# Target sequence (P51787 whole entry, looked up): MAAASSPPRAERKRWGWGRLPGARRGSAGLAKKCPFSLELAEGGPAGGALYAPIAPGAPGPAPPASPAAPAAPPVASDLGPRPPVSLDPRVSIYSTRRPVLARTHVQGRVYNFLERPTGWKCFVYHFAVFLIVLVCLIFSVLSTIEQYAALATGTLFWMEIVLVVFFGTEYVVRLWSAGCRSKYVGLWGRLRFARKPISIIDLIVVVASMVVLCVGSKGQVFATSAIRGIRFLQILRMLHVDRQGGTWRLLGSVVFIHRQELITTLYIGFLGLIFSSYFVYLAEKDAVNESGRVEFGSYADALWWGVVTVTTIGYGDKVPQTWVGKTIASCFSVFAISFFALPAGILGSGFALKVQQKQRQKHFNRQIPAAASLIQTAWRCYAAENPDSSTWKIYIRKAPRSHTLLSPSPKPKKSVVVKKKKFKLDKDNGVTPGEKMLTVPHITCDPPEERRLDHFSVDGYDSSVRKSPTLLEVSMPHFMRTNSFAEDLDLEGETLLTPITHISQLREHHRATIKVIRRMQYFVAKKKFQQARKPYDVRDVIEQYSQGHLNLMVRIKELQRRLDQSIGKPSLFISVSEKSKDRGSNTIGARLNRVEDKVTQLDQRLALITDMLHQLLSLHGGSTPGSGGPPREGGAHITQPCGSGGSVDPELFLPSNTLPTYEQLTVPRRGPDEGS
# KCNK9 block: blocks the human KCNK9 two-pore domain potassium channel; HEK293 KCNK9, FluxOR thallium flux fluorescence; stronger effect = lower value; B-score at 10 µM; actives 1.2% (n = 310,000);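 active = ratio B-score over 3 SD below the library mean, with starting fluorescence within 5 SD of its mean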;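 note: negative B-score means less thallium flux so channel inhibition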
# KCNQ1 pot: human KCNQ1 channel potentiation or activation. P51787. B-score at 10 µM. actives 0.35% (n = 310,000). CHO-K1 KCNQ1, thallium flux FluxOR fluorescence; stronger effect = higher value;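 active = fluorescence ratio B-score, a plate-corrected score, at least three library SD, with initial intensity B-score within 5 SD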
#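 Medium – assay buffer, equal DMSO in all wells · Material – CHO-K1 cell line with stable KCNQ1 potassium channel expression · Signal – kinetic FluxOR thallium fluorescence, 10-s 1-Hz baseline, 110-s post-stimulus read · Compound – single concentration per compound, DMSO matched to controls · Schedule – 37 °C overnight plating, 90-min dark dye load, 20-min compound pretreatment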
# Kir21 inh: Kir2.1 (mouse) channel inhibition. P35561. B-score at 10 µM. HEK293-Kir2.1, FluxOR thallium flux fluorescence; stronger effect = lower value. actives 0.85% (n = 310,000);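 active = fluorescence ratio B-score at or below minus 3 SD of library scores, with starting-brightness B-score within 2 SD, cut at about -4.2 in these data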;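 note: channel flux triggered by added potassium and thallium sulfate stimulus; B-score of peak minus minimum fluorescence over baseline after thallium stimulus; more negative B-score means stronger Kir2.1 block with less thallium influx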
# KCNK3 inh conf: confirmation of human KCNK3 two-pore domain potassium channel inhibitors; shares compounds with KCNK3 inh; actives 99% (n = 2,400); AID 651638; CHO-KCNK3 thallium flux, FluxOR fluorescence; 0% buffer, 100% carvedilol maximal block; ratio percent of control, % at 10 µM;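 active = ratio percent of control, averaged over triplicates, above buffer control mean plus 5 SD, cut at about 64% in these data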;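 note: ratio is the fluorescence rise from min to max over baseline after thallium stimulus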
# KCNK3 uninduced: KCNK3 inhibitor counter-screen hit in non-induced cells. non-induced KCNK3 parental cells, FluxOR thallium flux; stronger effect = lower value. actives 40% (n = 2,400). thallium flux ratio (lower = more inhibition) at 10 µM. shares compounds with KCNK3 inh;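 active = thallium flux ratio, averaged over three wells, more than 5 SD below the buffer control mean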;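 note: host cells are CHO cells without KCNK3 induction; ratio is peak minus trough fluorescence over baseline then normalized to buffer controls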
# * = called active by the depositor; i = inactive; nt = no result shown. Most compounds without a hit are left out; they make up all but 3.8% or so of the library.
SMILES,KCNK3 inh,hERG rescue,KCNQ1 inh,KCNK9 block,KCNQ1 pot,Kir21 inh,KCNK3 inh conf,KCNK3 uninduced
CCOc1ccc(CCNC(=O)c2ccc(CS(=O)Cc3ccc(Cl)cc3)o2)cc1 (centres undefined),i,-9.1,i,i,i,0.35,nt,nt
O=[N+]([O-])c1ccc(C2=NN(CCO)C(=Nc3ccc(OC(F)(F)F)cc3)SC2)cc1,-10.1*,-9.1,i,i,i,0.99,131.0*,i
CNC(=S)N/N=C/c1c(C(=O)OC)cnn1-c1ccc(F)cc1F,i,-2.9,i,i,i,0.44,nt,nt
O=C(CCN1c2ccccc2Sc2ccccc21)Oc1ccccc1,i,-10.4,i,i,i,-1.54,nt,nt
CC(C)N(CCc1ccncc1)C(=S)Nc1ccc(F)c(Cl)c1,i,-10.8,i,i,i,-0.21,nt,nt
Oc1cnc2ccccc2c1CN1CCOCC1,-8.95*,-1.5,i,i,i,0.83,81.7*,i
CC(C)Nc1ccc(C(CC(N)=O)NC(=O)Cc2ccc(Br)cc2)cc1[N+](=O)[O-] (centres undefined),i,-5.9,i,i,i,1.77,nt,nt
CN(Cc1ccccc1)S(=O)(=O)c1ccc(Cl)c(C(=O)OCC(=O)NC2CCS(=O)(=O)C2)c1 (centres undefined),i,nt,nt,nt,nt,nt,nt,nt
COc1ccc(CCN(Cc2nc(-c3ccccc3)no2)Cc2nc(-c3ccccc3)no2)cc1OC,-9.15*,-7.1,i,i,i,0.61,91.7*,i
COc1cc2c(cc1NC(=O)c1ccc(C(C)(C)C)cc1)CCCC2,-10.4*,0.6,i,i,i,0.72,104.7*,i
CCCN1C(=O)/C(=C/c2ccc(C)s2)SC1=Nc1ccc(OC)cc1,-8.96*,-12.4,i,i,i,-3.83,114.3*,i
COC(=O)c1cc(NC2c3ccccc3C(=O)N2c2cccnc2)cc(C(=O)OC)c1 (centres undefined),-9.04*,-16.5,i,i,i,-0.07,119.3*,0.154*
Cc1ccccc1Nc1nc(N)c2ccccc2n1,i,-3.6,i,i,i,-2.01,nt,nt
O=C(Nc1ccc2c(c1)OCCO2)N1CCN(Cc2ccccc2)CC1,i,-12.0,i,i,i,-0.05,nt,nt
Cc1ccc(S(=O)(=O)N2C[C@@H]3[C@H]4CC[C@H](C4)[C@@H]3[C@@H](C)[C@H]2c2ccn(Cc3ccccc3)c2)cc1,i,nt,nt,nt,nt,nt,nt,nt
O=C(/C=N/O)Nc1ccc2sc3ccccc3c2c1,i,-7.1,i,i,i,-0.65,nt,nt
CC1CCN(C(CNS(=O)(=O)c2ccccc2)c2ccccc2)CC1 (centres undefined),-12.6*,nt,nt,nt,nt,nt,61.0*,i
CC(C)=CCc1c(O)ccc2c1OC(c1ccc(O)c(O)c1)CC2=O (centres undefined),-12.4*,-37.8,i,-6.63*,i,-7.08*,138.3*,0.119*
Cc1cccc(NC(=O)c2ccc(N(C)C3CCCCC3)c([N+](=O)[O-])c2)n1,-11.2*,-12.3,i,i,i,-1.66,128.0*,0.123*
COc1ccc(Br)cc1/C(C)=N/NC1=NCCN1,i,-3.5,i,i,i,-1.48,nt,nt
COc1ccc2c(c1)cc(C(=O)N[C@@H](CCSC)C(=O)N1CCC[C@H]1C(=O)O)n2C,i,-6.3,i,i,i,-0.01,nt,nt
O=C(COC(=O)/C=C/c1cc(Br)ccc1F)NC1CC1,i,nt,nt,nt,nt,nt,nt,nt
CC(Sc1nnnn1C)C(=O)NC1CCCc2ccccc21 (centres undefined),i,-6.1,i,i,i,-1.33,nt,nt
O=C(NC1CCN(Cc2ccccc2)CC1)c1ccccc1OCc1ccccc1Cl,-11.5*,-17.3,i,-7.83*,i,-6.68*,98.7*,i
Cc1sc2nc(SCC(=O)c3cccs3)n(Cc3ccco3)c(=O)c2c1C,-9.41*,-6.1,i,i,i,0.37,106.0*,i
SMILES,KCNK3 inh,hERG rescue,KCNQ1 inh,KCNK9 block,KCNQ1 pot,Kir21 inh,KCNK3 inh conf,KCNK3 uninduced
CSC1=NSC2=NC(=O)/C(=C\c3coc4ccccc4c3=O)C(=N)N12,i,nt,nt,nt,nt,nt,nt,nt
Cn1c(CSc2ccccc2)c(C#N)c2ccccc21,-10.9*,-1.8,i,i,i,0.36,105.0*,0.159*
COc1ccc(C)cc1NC(=O)c1sc2ncnc(N3CCN(c4ccccn4)CC3)c2c1C,-10.7*,-3.5,i,i,i,0.19,115.7*,i
O=C(/C=C/c1ccccc1Cl)c1cccnc1,-9.73*,-16.9,i,i,i,-4.18,86.3*,i
COc1ccc(OC)c(-c2csc(N(CC3CCCO3)C(=O)C3CCCCC3)n2)c1 (centres undefined),-9.47*,-8.5,i,i,i,0.31,92.7*,i
Cc1ccc(C)c(NC(=S)NCc2ccc3[nH]c4c(c3c2)CCCC4)c1,-13.5*,-7.2,i,i,i,0.01,119.7*,0.142*
COc1ccc(Cl)cc1S(=O)(=O)N1CCN=C1C,i,-6.5,i,i,i,-0.56,nt,nt
CCN(CC)CC(C)(C)C(=O)/C=C/c1ccc(/C=C/C(=O)C(C)(C)CN(CC)CC)cc1,i,nt,nt,nt,nt,nt,nt,nt
O=c1c2cn[nH]c2nc(SCc2c(F)cccc2F)n1-c1ccc(Cl)cc1,-9.33*,-21.9,i,i,i,-0.39,129.0*,0.149*
CCN(CC(=O)Nc1c(C(=O)OC)[nH]c2ccc(Cl)cc12)c1ccc2c(c1)OCO2,-9.23*,-7.3,i,-7.24*,i,-0.3,105.3*,0.153*
CCOc1ccccc1Cn1c(=O)oc2ccc(C)cc21,i,nt,nt,nt,nt,nt,nt,nt
CCc1ccc(NC(=O)CN(c2ccccc2)S(=O)(=O)N(C)C)cc1,-10.3*,-3.6,i,i,i,1.6,103.0*,i
O=C(NNC(=O)c1cc(-c2ccccc2)nc2ccccc12)c1csc(N2CCOCC2)n1,i,-18.8,i,i,i,-0.4,nt,nt
COc1cc(-c2noc(C)c2C(=O)NCCCn2ccnc2)cc(OC)c1OC,i,nt,nt,nt,nt,nt,nt,nt
COc1ccc(N=C2SCC(c3ccc([N+](=O)[O-])cc3)=NN2CCO)cc1,i,-6.2,i,i,i,-1.05,nt,nt
CCOC(=O)N1CCN(C(=O)CSCC(=O)Nc2nc(-c3ccc(-c4ccccc4)cc3)cs2)CC1,-10.3*,-15.2,6*,i,i,0.46,117.0*,0.147*
